In brackets after ≈: the same amount, converted by molar mass. Activity calls are given as the source filed them. The rule behind the calls is not given here. Where a SMILES comes first, the peptide text is derived from it.
How the values were obtained:
[1] = Half life in human serum at 1 mM incubated for 24 hrs by LC-MS analysis; assay type: ADME, cell-free
Method in brief: (§1)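 Human serum combined with equal volume of 1 mM aqueous peptide stock, incubated 24 h at 37 °C with gentle swirling. Aliquots taken at 0, 1, 5, 10, 30, 120, 360 and 1440 min, quenched with 15% trichloroacetic acid for 30 min at 4 °C, and centrifuged to remove serum proteins. Remaining peptide followed by LC-MS.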

Pseudomonas aeruginosa [2] = assay: Antibacterial activity against Pseudomonas aeruginosa ATCC 27853 by microdilution method; assay type: functional
Method in brief: (§2)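 Strains subcultured at least twice on sheep blood agar and incubated 24 h before testing; inoculum made by direct suspension in saline to 0.5 McFarland turbidity. MIC determined by broth microdilution in Mueller–Hinton broth following CLSI guidelines; gentamicin run as control antibiotic.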

Staphylococcus aureus [3] = assay: Antibacterial activity against Staphylococcus aureus ATCC 29213 by microdilution method; assay type: functional; method in brief: as §2
[4] = Cytotoxicity against human HeLaS3 cells after 4 hrs by cell titer blue dye assay; assay type: functional, cell-based; conditions: HeLa S3, 4 h
Method in brief: (§3)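 Tumor cells cultured in DMEM with 10% FBS, 37 °C, 5% CO2, kept at 10^5–10^6 cells/mL. About 60 000 cells mixed with 2-fold serial peptide dilutions (final 0.1–100 μM) in DMEM with 2% FBS for 30 min at 37 °C. About 10 000 treated cells per well then got Cell Titer Blue; fluorescence (ex 530, em 590 nm) read 4 and 24 h after dye addition. Viability relative to medium-only controls; triplicate.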

[5] = Cytotoxicity against human 1BR3G cells assessed as reduction of cell viability at 100 uM after 4 hrs by cell titer blue dye assay; assay type: cell-based
Method in brief: (§4)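 1BR3G human fibroblasts grown in DMEM with 10% FBS at 37 °C, 5% CO2; 5000 cells/well seeded for 24 h, then medium swapped for DMEM with 2% FBS holding 2-fold serial peptide dilutions (final 0.1–100 μM). After 30 min, Cell Titer Blue added; fluorescence (ex 530, em 590 nm) read 4 and 24 h after dye addition. Viability relative to 2% FBS medium-only controls; triplicate.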

Staphylococcus aureus [6] = assay: Antibacterial activity against clinical isolate Staphylococcus aureus by microdilution method; assay type: functional; method in brief: as §2
Pseudomonas aeruginosa [7] = assay: Antibacterial activity against clinical isolate Pseudomonas aeruginosa by microdilution method; assay type: functional; method in brief: as §2
Escherichia coli [8] = assay: Antibacterial activity against clinical isolate Escherichia coli by microdilution method; assay type: functional; method in brief: as §2
HeLa S3 = assay: Cytotoxicity against human HeLaS3 cells after 24 hrs by cell titer blue dye assay; assay type: functional, cell-based; method in brief: as §3
[9] = Cytotoxicity against human 1BR3G cells assessed as reduction of cell viability at 100 uM after 24 hrs by cell titer blue dye assay; assay type: cell-based; method in brief: as §4
U-937 [10] = assay: Cytotoxicity against human U937 cells after 24 hrs by cell titer blue dye assay; assay type: functional, cell-based; method in brief: as §3
Klebsiella pneumoniae = assay: Antibacterial activity against clinical isolate Klebsiella pneumoniae by microdilution method; assay type: functional; method in brief: as §2
Escherichia coli [11] = assay: Antibacterial activity against Escherichia coli ATCC 25922 by microdilution method; assay type: functional; method in brief: as §2
THP-1 [12] = assay: Cytotoxicity against human THP1 cells after 24 hrs by cell titer blue dye assay; assay type: functional, cell-based; method in brief: as §3
Acinetobacter baumannii = assay: Antibacterial activity against clinical isolate Acinetobacter baumannii by microdilution method; assay type: functional
Method in brief: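 A. baumannii clinical isolate subcultured at least twice on sheep blood agar, 24 h incubation before testing; saline suspension adjusted to 0.5 McFarland. Broth microdilution MIC in Mueller–Hinton broth per CLSI; gentamicin as control antibiotic.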

Streptococcus pyogenes = assay: Antibacterial activity against clinical isolate Streptococcus pyogenes by microdilution method; assay type: functional
Method in brief: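 S. pyogenes isolate subcultured twice on sheep blood agar, incubated 24 h, suspended in saline to 0.5 McFarland. MIC by CLSI broth microdilution in Mueller–Hinton broth supplemented with 5% lysed horse blood; gentamicin control.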

Enterococcus faecalis [13] = assay: Antibacterial activity against clinical isolate Enterococcus faecalis by microdilution method; assay type: functional; method in brief: as §2
[14] = Metabolic stability in human serum assessed as compound remaining at 1 mM after 24 hrs by LC-MS analysis; assay type: ADME, cell-free; conditions: read-out: Stability; method in brief: as §1
THP-1 [15] = assay: Cytotoxicity against human THP1 cells after 4 hrs by cell titer blue dye assay; assay type: functional, cell-based; conditions: for IC50: THP-1, 4 h; method in brief: as §3
[16] = Toxicity in human erythrocytes assessed as induction of hemolysis up to 400 uM incubated for 30 mins by microplate reader assay; assay type: cell-based, Erythrocyte; conditions: read-out: Activity
Method in brief: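 Fresh human blood collected in EDTA; erythrocytes washed three times in PBS. Mixed 1:1 with 2-fold serial peptide dilutions to final 4% (v/v) cells and 0.1–400 μM peptide. Incubated 30 min at 37 °C with gentle agitation, then centrifuged; supernatant A540 measured. Percent hemolysis scaled between untreated cells and 1% Triton X-100; triplicate.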

Enterococcus faecalis [17] = assay: Antibacterial activity against Enterococcus faecalis ATCC 29212 by microdilution method; assay type: functional; method in brief: as §2
U-937 [18] = assay: Cytotoxicity against human U937 cells after 4 hrs by cell titer blue dye assay; assay type: functional, cell-based; conditions: for IC50: U-937, 4 h; method in brief: as §3
[19] = Toxicity in human erythrocytes assessed as induction of hemolysis at 100 uM incubated for 30 mins by microplate reader assay; assay type: cell-based, Erythrocyte; conditions: read-out: Activity
Method in brief: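 Fresh human blood erythrocytes, PBS-washed, were incubated as a 4% (v/v) final suspension with peptide (0.1–400 μM final) for 30 min at 37 °C with gentle agitation. After centrifugation, hemoglobin in the supernatant was read at A540. Percent hemolysis was calculated against 1% Triton X-100 (positive) and untreated cells; triplicate.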

HL-60 [20] = assay: Cytotoxicity against human HL60 cells after 4 hrs by cell titer blue dye assay; assay type: functional, cell-based
Method in brief: (§5)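 Suspension cells (~60 000) were mixed with 2-fold peptide dilutions (0.1–100 μM final) in DMEM/2% FBS, 30 min at 37 °C, 5% CO2. ~10 000 cells per well then received Cell Titer Blue. Resorufin fluorescence (ex 530/em 590 nm) was read at 4 and 24 h; viability relative to medium-only controls; triplicate.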

HL-60 [21] = assay: Cytotoxicity against human HL60 cells after 24 hrs by cell titer blue dye assay; assay type: functional, cell-based; method in brief: as §5
[22] = Cytotoxicity against human 1BR3G cells after 4 hrs by cell titer blue dye assay; assay type: cell-based
Method in brief: (§6)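 1BR3G fibroblasts grown in DMEM/10% FBS, seeded 5000 cells/well, incubated 24 h at 37 °C, then medium swapped for 2% FBS medium with 2-fold peptide dilutions (0.1–100 μM final). After 30 min, Cell Titer Blue dye was added; fluorescence (ex 530/em 590 nm) read 4 and 24 h later. Viability relative to untreated medium controls; triplicate.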

Jurkat E6.1 [23] = assay: Cytotoxicity against human Jurkat E6-1 cells after 24 hrs by cell titer blue dye assay; assay type: functional, cell-based; method in brief: as §5
[24] = Cytotoxicity against human 1BR3G cells after 24 hrs by cell titer blue dye assay; assay type: cell-based; method in brief: as §6
Jurkat E6.1 [25] = assay: Cytotoxicity against human Jurkat E6-1 cells after 4 hrs by cell titer blue dye assay; assay type: functional, cell-based; method in brief: as §5
[26] = Drug degradation in human serum at 1 mM after 24 hrs by LC-MS analysis; assay type: ADME, cell-free; conditions: read-out: Drug degradation; method in brief: as §1

| Compound | half-life at 1000 µM [1] | MIC (Pseudomonas aeruginosa [2]) | MIC (Staphylococcus aureus [3]) | IC50 [4] | Activity [5] | MIC (Staphylococcus aureus [6]) | MIC (Pseudomonas aeruginosa [7]) | MIC (Escherichia coli [8]) | Activity (HeLa S3) | Activity [9] | Activity (U-937 [10]) | MIC (Klebsiella pneumoniae) | MIC (Escherichia coli [11]) | Activity (THP-1 [12]) | MIC (Acinetobacter baumannii) | MIC (Streptococcus pyogenes) | MIC (Enterococcus faecalis [13]) | IC50 (THP-1 [15]) | hemolysis at 0.5 h [16] | MIC (Enterococcus faecalis [17]) | also measured |
| --- | --- | --- | --- | --- | --- | --- | --- | --- | --- | --- | --- | --- | --- | --- | --- | --- | --- | --- | --- | --- | --- |
| CC[C@H](C)[C@H](NC(=O)[C@H](CCCCN)NC(=O)[C@H](CCCCN)NC(=O)[C@H](CC(C)C)NC(=O)[C@H](CCCNC(=N)N)NC(=O)[C@H](CCCCN)NC(=O)[C@@H](N)CCCCN)C(=O)N[C@@H](Cc1ccccc1)C(=O)N[C@@H](CCCCN)C(=O)N[C@@H](CCCCN)C(=O)N1CCC[C@H]1C(=O)N[C@@H](CCSC)C(=O)N[C@H](C(=O)N[C@H](C(=O)NCC(=O)N[C@H](C(=O)N[C@H](C(=O)N[C@H](C(=O)N1CCC[C@H]1C(=O)N[C@@H](Cc1ccccc1)C(N)=O)[C@@H](C)CC)[C@H](C)O)C(C)C)[C@@H](C)CC)C(C)C | 12.8 h | 27 µM (≈ 64 µg/mL) | 54 µM (≈ 128 µg/mL) | 1 µM | 20% | 54 µM (≈ 128 µg/mL) | 27 µM (≈ 64 µg/mL) | 3.4 µM (≈ 8.06 µg/mL) | Active | Non-toxic | Active | 3.4 µM (≈ 8.06 µg/mL) | 0.11 µM (≈ 0.261 µg/mL) | Active | 1.7 µM (≈ 4.03 µg/mL) | 3.4 µM (≈ 8.06 µg/mL) | 54 µM (≈ 128 µg/mL) | 25 µM | 7% | 54 µM (≈ 128 µg/mL) | remaining at 24 h, 1000 µM [14]: 10%; IC50 (U-937 [18]): 6.25 µM |
| CC[C@H](C)[C@H](NC(=O)[C@H](CCCCN)NC(=O)[C@H](CCCCN)NC(=O)[C@H](CC(C)C)NC(=O)[C@H](CCCNC(=N)N)NC(=O)[C@H](CCCCN)NC(=O)[C@H](CCCCN)NC(=O)[C@@H](NC(=O)[C@H](CO)NC(=O)[C@H](CCCCN)NC(=O)[C@H](CCCCN)NC(=O)[C@@H](NC(=O)[C@H](CCCCN)NC(=O)[C@H](CCCCN)NC(=O)[C@H](Cc1ccccc1)NC(=O)[C@H](Cc1ccccc1)NC(=O)[C@H](CCCCN)NC(=O)[C@H](CCCCN)NC(=O)[C@H](Cc1ccccc1)NC(=O)[C@H](CCCNC(=N)N)NC(=O)[C@@H](N)CCCCN)C(C)C)C(C)C)C(=O)N[C@@H](Cc1ccccc1)C(=O)N[C@@H](CCCCN)C(=O)N[C@@H](CCCCN)C(=O)N1CCC[C@H]1C(=O)N[C@@H](CCSC)C(=O)N[C@H](C(=O)N[C@H](C(=O)NCC(=O)N[C@H](C(=O)N[C@H](C(=O)N[C@H](C(=O)N1CCC[C@H]1C(=O)N[C@@H](Cc1ccccc1)C(N)=O)[C@@H](C)CC)[C@H](C)O)C(C)C)[C@@H](C)CC)C(C)C | 1.18 h | 0.24 µM (≈ 0.996 µg/mL) | 7.7 µM (≈ 32 µg/mL) | < 1 µM | – | 7.7 µM (≈ 32 µg/mL) | 3.8 µM (≈ 15.8 µg/mL) | 3.8 µM (≈ 15.8 µg/mL) | Active | – | Active | 1.9 µM (≈ 7.89 µg/mL) | 0.06 µM (≈ 0.249 µg/mL) | Active | 3.8 µM (≈ 15.8 µg/mL) | 3.8 µM (≈ 15.8 µg/mL) | 31 µM (≈ 129 µg/mL) | 1.56 µM | 33% | 7.7 µM (≈ 32 µg/mL) | hemolysis at 0.5 h, 100 µM [19]: 7%; IC50 (HL-60 [20]; HL-60, 4 h): > 12.5 µM; Activity (HL-60 [21]): Active; IC50 [22]: 6.25 µM; Activity (Jurkat E6.1 [23]): Active; Activity [24]: Toxic; IC50 (Jurkat E6.1 [25]; Jurkat E6.1, 4 h): > 12.5 µM; IC50 (U-937 [18]): < 1 µM |
| CC(C)[C@H](NC(=O)[C@H](CO)NC(=O)[C@H](CCCCN)NC(=O)[C@H](CCCCN)NC(=O)[C@@H](NC(=O)[C@H](CCCCN)NC(=O)[C@H](CCCCN)NC(=O)[C@H](Cc1ccccc1)NC(=O)[C@H](Cc1ccccc1)NC(=O)[C@H](CCCCN)NC(=O)[C@H](CCCCN)NC(=O)[C@H](Cc1ccccc1)NC(=O)[C@H](CCCNC(=N)N)NC(=O)[C@@H](N)CCCCN)C(C)C)C(N)=O (H-KRFKKFFKKVKKSV-NH2) | 0.35 h | 71 µM (≈ 128 µg/mL) | 71 µM (≈ 128 µg/mL) | > 10 µM | 20% | 71 µM (≈ 128 µg/mL) | 71 µM (≈ 128 µg/mL) | 71 µM (≈ 128 µg/mL) | Active | Non-toxic | inactive | 71 µM (≈ 128 µg/mL) | 71 µM (≈ 128 µg/mL) | inactive | 71 µM (≈ 128 µg/mL) | 36 µM (≈ 64.7 µg/mL) | 71 µM (≈ 128 µg/mL) | – | 7% | 71 µM (≈ 128 µg/mL) | Activity (HL-60 [20]): inactive; metabolised at 24 h, 1000 µM [26]: 100%; Activity (HL-60 [21]): inactive; Activity (Jurkat E6.1 [23]): inactive; Activity (THP-1 [15]): inactive; Activity (Jurkat E6.1 [25]): inactive; Activity (U-937 [18]): inactive |
| GENTAMICIN | – | 2.1 µM | 0.5 µM | – | – | 0.5 µM | 17 µM | 34 µM | – | – | – | 4.2 µM | 1 µM | – | 17 µM | 17 µM | 34 µM | – | – | 17 µM | – |

Reference: ChEMBL document CHEMBL3632543, “Structural Dissection of Crotalicidin, a Rattlesnake Venom Cathelicidin, Retrieves a Fragment with Antimicrobial and Antitumor Activity” (J Med Chem, 2015)
